≈ marks a conversion by molar mass, not a printed value.
How the values were obtained:
HT-29 = test: Cytotoxicity against human HT29 cells; type: functional; conditions: read-out: ED50 (the source's name)
Procedure, shortened: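 HT-29 human colon adenocarcinoma cells from ATCC; in vitro cytotoxicity by a previously described procedure; result given as ED50 in µg/mL, with ED50 ≤ 4.0 µg/mL taken as significant for pure compounds.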

P388 = test: Cytotoxicity against mouse P388 cells; type: functional, cell-based
Procedure, shortened: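 P-388 mouse lymphocytic leukemia cells provided by an academic lab; in vitro cytotoxicity by a previously described procedure; result given as ED50 in µg/mL, with ED50 ≤ 4.0 µg/mL taken as significant for pure compounds.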

Row | Structure (SMILES) | EC50 (HT-29) [µg/mL] | IC50 (P388) [µg/mL]
1 | C=CC1CCC2C3CCC4CC(OC5OC(C)C(O)C(OC(C)=O)C5O)CCC4(C)C3CCC12C (stereo not drawn) | 6.2 (≈ 12.6 µM) | 13.3 (≈ 27.1 µM)
2 | C=C[C@H]1CC[C@H]2[C@@H]3CC[C@H]4C[C@@H](O)CC[C@]4(CO)[C@H]3CC[C@]12C [STEREONSTEROID A] | 7.5 (≈ 23.5 µM) | 3.5 (≈ 11 µM)
3 | C=C[C@H]1CC[C@H]2[C@@H]3CC[C@H]4C[C@@H](OC(C)=O)CC[C@]4(C=O)[C@H]3CC[C@]12C [STEREONSTEROID B] | 1.7 (≈ 4.74 µM) | 1.6 (≈ 4.46 µM)
4 | C=C[C@H]1CC[C@H]2[C@@H]3CC[C@H]4C[C@@H](O[C@@H]5O[C@@H](C)[C@@H](OC(C)=O)[C@@H](O)[C@@H]5O)CC[C@]4(CO)[C@H]3CC[C@]12C [STEREONSTEROID C] | 2.7 (≈ 5.33 µM) | 3.1 (≈ 6.12 µM)
5 | C=C[C@H]1CC[C@H]2[C@@H]3CC[C@H]4C[C@@H](O[C@@H]5O[C@@H](C)[C@@H](OC(C)=O)[C@@H](O)[C@@H]5O)CC[C@]4(COC(C)=O)[C@H]3CC[C@]12C [STEREONSTEROID D] | 5.2 (≈ 9.48 µM) | 4.9 (≈ 8.93 µM)
6 | C=C[C@H]1CC[C@H]2[C@@H]3CC[C@H]4C[C@@H](O[C@@H]5O[C@@H](C)[C@@H](OC(C)=O)[C@@H](O)[C@@H]5O)CC[C@]4(C=O)[C@H]3CC[C@]12C [STEREONSTEROID E] | 9.3 (≈ 18.4 µM) | 3.8 (≈ 7.53 µM)
7 | C=C[C@H]1CC[C@H]2[C@@H]3CC[C@H]4C[C@@H](O[C@@H]5O[C@@H](C)[C@@H](OC(C)=O)[C@@H](O)[C@@H]5O)CC[C@]4(C)[C@H]3CC[C@]12C [STEREONSTEROID F] | 10.8 (≈ 22 µM) | 9.4 (≈ 19.2 µM)
8 | C=C[C@H]1CC[C@H]2[C@@H]3CC=C4C[C@@H](O[C@@H]5O[C@@H](C)[C@@H](O)[C@@H](OC(C)=O)[C@@H]5O)CC[C@]4(C)[C@H]3CC[C@]12C [STEREONSTEROID H] | 5.3 (≈ 10.8 µM) | 5.4 (≈ 11.1 µM)
9 | C=C[C@H]1CC[C@H]2[C@@H]3CC[C@H]4C[C@@H](O[C@@H]5OC[C@@H](O)[C@H](O)[C@H]5O)CC[C@]4(C)[C@H]3CC[C@]12C [STEREONSTEROID I] | 7.7 (≈ 17.7 µM) | 5.9 (≈ 13.6 µM)

From ChEMBL document CHEMBL1157227, “Cytotoxic pregnane steroids from the formosan soft coral Stereonephthya crystalliana” (J Nat Prod, 2006)
